Results from ChEMBL document CHEMBL1132814, “N-1 substituted pyrimidin-4-ones: novel, orally active inhibitors of lipoprotein-associated phospholipase A2” (Bioorg Med Chem Lett, 2000).

These molecules were tested against T1, Platelet-activating factor acetylhydrolase (Homo sapiens) (UniProt Q13093) (assay: Inhibition of Lipoprotein associated phospholipase A2 in human plasma at 100 nM).
T1 sequence (whole entry): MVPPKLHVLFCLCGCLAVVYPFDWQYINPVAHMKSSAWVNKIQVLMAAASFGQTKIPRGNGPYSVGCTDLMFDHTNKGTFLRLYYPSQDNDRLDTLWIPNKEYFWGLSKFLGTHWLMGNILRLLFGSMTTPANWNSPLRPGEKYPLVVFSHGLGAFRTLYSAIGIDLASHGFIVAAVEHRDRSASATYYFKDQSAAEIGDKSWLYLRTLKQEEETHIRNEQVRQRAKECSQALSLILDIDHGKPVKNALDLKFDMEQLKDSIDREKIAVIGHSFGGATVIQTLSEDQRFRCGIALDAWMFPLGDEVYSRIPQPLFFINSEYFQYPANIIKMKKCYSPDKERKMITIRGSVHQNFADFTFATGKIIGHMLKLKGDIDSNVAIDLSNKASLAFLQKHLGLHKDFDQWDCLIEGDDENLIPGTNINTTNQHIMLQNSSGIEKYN
Type: cell-free
How it was run: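 Whole plasma (human, or WHHL rabbit) mixed with compound in DMSO at a single concentration and preincubated 10 min at 37 °C before enzyme assay. Reaction ran 60 s in human plasma and 15 s in rabbit plasma, then stopped with CHCl3/MeOH (2:1). Released [3H]acetate was read by scintillation counting of the aqueous layer after chloroform extraction.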

inhibition [%] | SMILES
26 | O=c1nc(SCc2ccc(F)cc2)n(Cc2ccco2)cc1Cc1cncnc1
28 | Cn1cc(Cc2cncnc2)c(=O)nc1SCc1ccc(F)cc1
27 | O=c1nc(SCc2ccc(F)cc2)n(CCc2ccccc2)cc1Cc1cncnc1

These molecules were tested against T2, Platelet-activating factor acetylhydrolase (Homo sapiens, UniProt Q13093) (assay: Inhibition of isolated human lipoprotein associated phospholipase A2).
T2 sequence (Q13093 whole entry): T1 sequence (whole entry)

IC50 [nM] | SMILES
300 | O=c1nc(SCc2ccccc2)n(CCCc2ccccc2)cc1Cc1cncnc1
0.7 | CCCCCCCC/C=C/CCCCCCCCNC(=O)CCCn1cc(Cc2cncnc2)c(=O)nc1SCc1ccc(F)cc1
3 | CCCCCCCN(C)C(=O)CCCn1cc(Cc2cncnc2)c(=O)nc1SCc1ccc(F)cc1
39 | CCn1cc(Cc2cncnc2)c(=O)nc1SCCCCCCCC(=O)c1ccc(Cl)cc1
1 | CCCCCCCCC=CCCCCCCCCNC(=O)Cn1cc(Cc2cncnc2)c(=O)nc1SCc1ccc(F)cc1
90 | O=C(CCCCCCCSc1nc(=O)c(Cc2cncnc2)cn1CCCc1ccccc1)c1ccc(Cl)cc1
19 | CCCCCCCNC(=O)Cn1cc(Cc2cncnc2)c(=O)nc1SCc1ccc(F)cc1
300 | O=c1nc(SCc2ccc(F)cc2)n(Cc2ccco2)cc1Cc1cncnc1
1200 | COCCn1cc(Cc2cncnc2)c(=O)nc1SCc1ccccc1
11 | O=C(CCCCCCCSc1nc(=O)c(Cc2cncnc2)cn1Cc1cccs1)c1ccc(Cl)cc1
140 | CCCCCCCC(=O)NCCn1cc(Cc2cncnc2)c(=O)nc1SCc1ccc(F)cc1
34 | O=C(CCCCCCCSc1nc(=O)c(Cc2cncnc2)cn1CCc1ccccc1)c1ccc(Cl)cc1
260 | CCCCNC(=O)CCCCCn1cc(Cc2cncnc2)c(=O)nc1SCc1ccc(F)cc1
210 | O=c1nc(SCc2ccccc2)n(CCc2ccccc2)cc1Cc1cncnc1
0.1 | CCCCCCCCCCNC(=O)CCCn1cc(Cc2cncnc2)c(=O)nc1SCc1ccc(F)cc1
0.4 | CCCCCCCCC=CCCCCCCCCNC(=O)CCCn1cc(Cc2cncnc2)c(=O)nc1SCc1ccc(F)cc1
960 | O=c1nc(SCc2cccc(Cl)c2)n(Cc2ccco2)cc1Cc1cncnc1
19 | Cn1cc(Cc2cncnc2)c(=O)nc1SCCCCCCCC(=O)c1ccc(Cl)cc1
350 | O=c1nc(SCc2ccccc2)n(CCc2cccs2)cc1Cc1cncnc1
110 | O=c1nc(SCc2ccc(F)c(F)c2)n(CCc2ccccc2)cc1Cc1cncnc1
36 | O=C(CCCCCCCSc1nc(=O)c(Cc2cncnc2)cn1Cc1ccccc1)c1ccc(Cl)cc1

IC50 [nM] | SMILES
16 | O=C(CCCCCCCSc1nc(=O)c(Cc2cncnc2)cn1Cc1ccco1)c1ccc(Cl)cc1
15 | CCCCCCCCN(C)C(=O)Cn1cc(Cc2cncnc2)c(=O)nc1SCc1ccc(F)cc1
2 | CCCCCCCC/C=C/CCCCCCCCNC(=O)Cn1cc(Cc2cncnc2)c(=O)nc1SCc1ccc(F)cc1
450 | O=c1nc(SCc2ccccc2)n(Cc2ccccc2)cc1Cc1cncnc1
7 | CCCCCCCCNC(=O)Cn1cc(Cc2cncnc2)c(=O)nc1SCc1ccc(F)cc1
235 | O=c1nc(SCc2ccc(F)c(F)c2)n(Cc2ccco2)cc1Cc1cncnc1
4 | CCCCCCCCCCCCCCCCCCNC(=O)CCCn1cc(Cc2cncnc2)c(=O)nc1SCc1ccc(F)cc1
450 | O=c1nc(SCc2ccccc2F)n(Cc2ccco2)cc1Cc1cncnc1
2 | O=C(Cn1cc(Cc2cncnc2)c(=O)nc1SCc1ccc(F)cc1)NCCCCCCc1ccc(F)cc1
250 | O=c1nc(SCc2ccc(F)cc2)n(CCc2cccs2)cc1Cc1cncnc1
12 | CCCCCCc1ccc(CCn2cc(Cc3cncnc3)c(=O)nc2SCc2ccc(F)cc2)cc1
285 | Cn1cc(Cc2cncnc2)c(=O)nc1SCc1ccc(F)cc1
200 | O=c1nc(SCc2ccc(F)cc2)n(CCc2ccccc2)cc1Cc1cncnc1
660 | Cn1cc(Cc2cncnc2)c(=O)nc1SCc1ccccc1
110 | COCCn1cc(Cc2cncnc2)c(=O)nc1SCCCCCCCC(=O)c1ccc(Cl)cc1
1400 | O=c1nc(SCc2ccc(Cl)cc2)n(Cc2ccco2)cc1Cc1cncnc1
210 | O=c1nc(SCc2ccccc2)n(Cc2cccs2)cc1Cc1cncnc1
250 | O=c1nc(SCc2cccc(F)c2)n(Cc2ccco2)cc1Cc1cncnc1
25 | O=c1nc(SCc2ccc(F)cc2)n(CCCCCCCCCc2ccccc2)cc1Cc1cncnc1
70 | CCCCCCCNC(=O)NCCn1cc(Cc2cncnc2)c(=O)nc1SCc1ccc(F)cc1
19 | CCCCCCCCCCCn1cc(Cc2cncnc2)c(=O)nc1SCc1ccc(F)cc1
